Data taken from ChEMBL document CHEMBL4613269, “2-((4-Arylpiperazin-1-yl)methyl)benzonitrile Derivatives as Orally Available Inhibitors of Hepatitis C Virus with a Novel Mechanism of Action” (J Med Chem, 2020).
Active and inactive are the calls of the source. The calls are words filed in the database; no cut-off is given here.

Experiments:
[1] = Toxicity in Kunming mouse assessed as effect on AST level at 250 to 1000 mg/kg dosed via single oral gavage and measured on day 7 post treatment; assay type: organism-based; conditions: in vivo
How it was run: (§1)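 Kunming mice, 4 groups of n = 6 (3 male, 3 female). Fasted from 12 h before to 1 h after dosing. Single oral gavage of 250, 500 or 1000 mg/kg suspended in 0.5% CMC-Na, or vehicle alone. Followed for 7 days: survival, body weight before and at day 7. Day-7 blood taken for AST, ALT, urea nitrogen and creatinine.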

[2] = Toxicity in Kunming mouse assessed as effect on ALT level at 250 to 1000 mg/kg dosed via single oral gavage and measured on day 7 post treatment; assay type: organism-based; conditions: in vivo; how it was run: as §1
[3] = Apparent Volume of distribution in Sprague-Dawley rat at 15 mg/kg, po measured after 0.08 to 72 hrs post dose by LC-MS/MS analysis; assay type: ADME, organism-based; conditions: in vivo
How it was run: (§2)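 Single dose to fasted (12 h) animals: oral gavage 15 mg/kg as suspension in 0.5% CMC-Na, or iv 5 mg/kg dissolved in citric acid buffer pH 5.0 with 2.5% DMSO. Jugular vein blood on heparin at 0.08 (iv only) to 72 h. Plasma assayed by LC-MS/MS; parameters from noncompartmental analysis.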

[4] = Selectivity index, ratio of CC50 for cytotoxicity in African green monkey Vero E6 cells to EC50 for Antiviral activity against Zika virus infected in Vero E6 cells; assay type: toxicity, cell-based, Vero C1008; conditions: read-out: Ratio CC50/EC50
Hepatitis C virus [5] = test: Antiviral activity against HCV genotype 2a pseudoparticle infected in human Huh7.5 cells assessed as reduction in viral replication; assay type: functional, organism-based; conditions: Hepacivirus hominis; subtype 2a
How it was run: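 Genotype 1b or 2a HCV pseudoparticles made by co-transfecting HEK 293T cells with envelope and luciferase-reporter HIV plasmids; input standardized by luciferase. Huh7.5 cells co-incubated with compound and HCVpp for 4 h at 37°C, washed, then luciferase read at 72 h.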

[6] = Apparent Volume of distribution in Sprague-Dawley rat at 5 mg/kg, iv measured after 0.08 to 72 hrs post dose by LC-MS/MS analysis; assay type: ADME, organism-based; conditions: in vivo, read-out: Vz; how it was run: as §2
Hepatitis C virus [7] = test: Antiviral activity against HCV GS4.3 infected in human Huh7.5 cells assessed as reduction in viral NS3 protein levels at 0.1 to 5 uM incubated for 14 days by Western blot assay; assay type: functional, organism-based; conditions: Hepacivirus hominis
[8] = Cytotoxicity in MDCK cells assessed as reduction in cell viability; assay type: cell-based, Canis lupus familiaris; conditions: dog
[9] = Half life in beagle dog at 5 mg/kg, iv measured after 0.08 to 72 hrs post dose by LC-MS/MS analysis; assay type: ADME, organism-based, Canis lupus familiaris; conditions: in vivo
[10] = Drug level in Sprague-Dawley rat at 5 mg/kg, iv measured after 24 hrs post dose by LC-MS/MS analysis; assay type: ADME, organism-based; conditions: in vivo, read-out: Drug uptake; how it was run: as §2
[11] = Tmax in beagle dog at 15 mg/kg, po measured after 0.08 to 72 hrs post dose by LC-MS/MS analysis; assay type: ADME, organism-based, Canis lupus familiaris; conditions: in vivo
Hepatitis C virus [12] = test: Antiviral activity against HCV expressing NS3 D168V mutant by qRT-PCR analysis based by Reed-Muench method; assay type: functional, organism-based, Hepacivirus hominis
How it was run: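 Huh7.5 cells seeded at 3×10^4/cm², infected 24 h later with wild-type or mutant HCV stock while compound or solvent was added at the same time. Intracellular HCV RNA measured by qRT-PCR at 72 h, normalised to GAPDH, 2^-ΔCT method. EC50 by Reed & Muench from eight-step 1:5 serial dilutions, triplicate wells.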

[13] = Cmax in beagle dog at 15 mg/kg, po measured after 0.08 to 72 hrs post dose by LC-MS/MS analysis; assay type: ADME, organism-based, Canis lupus familiaris; set-up: dose 15 mg/kg, route oral; conditions: in vivo; how it was run: as §2
[14] = Clearance in Sprague-Dawley rat at 15 mg/kg, po measured after 0.08 to 72 hrs post dose by LC-MS/MS analysis; assay type: ADME, organism-based; conditions: in vivo; how it was run: as §2
Hepatitis C virus [15] = test: Antiviral activity against HCV J6/JFH/JC1 infected in human Huh7.5 cells assessed as reduction in viral RNA levels incubated for 72 hrs by qRT-PCR analysis; assay type: functional, organism-based
How it was run: (§3)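 Huh7.5 cells seeded 24 h, then infected with wild-type (or mutant) HCV with compound added at the same time. Incubated 72 h. Intracellular HCV RNA measured by qRT-PCR, 2^-ΔCt method, normalized to GAPDH. Eight-step 1:5 serial dilutions in triplicate; EC50 by Reed & Muench; three independent experiments.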

Hepatitis C virus [16] = test: Synergistic antiviral activity against HCV infected in human Huh7.5 cells assessed as reduction in HCV core protein level by measuring (q) value at 0.1 uM in presence of 0.025 uM simeprevir incubated for 72 hrs by Western blot assay based Webb method relative to control; assay type: functional, Hepacivirus hominis
How it was run: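 Huh7.5 cells in 6-well plates were infected with HCV in the presence of 0.1 μM test compound combined with simeprevir 0.025 μM, sofosbuvir 0.1 μM or daclatasvir 0.016 nM. Western blot at 72 h gave HCV core protein relative to actin, normalized to control. q calculated by Webb's method (q<1 antagonism, =1 addition, >1 synergy); over 3 independent experiments.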

Hepatitis C virus [17] = test: Antiviral activity against wild type HCV by qRT-PCR analysis based by Reed-Muench method; assay type: functional, organism-based, Hepacivirus hominis; how it was run: as §3
[18] = Clearance in beagle dog at 15 mg/kg, po measured after 0.08 to 72 hrs post dose by LC-MS/MS analysis; assay type: ADME, organism-based, Canis lupus familiaris; conditions: in vivo; how it was run: as §2
[19] = Drug level in beagle dog at 15 mg/kg, po measured after 72 hrs post dose by LC-MS/MS analysis; assay type: ADME, organism-based, Canis lupus familiaris; conditions: in vivo, read-out: Drug uptake; how it was run: as §2
[20] = Toxicity in Kunming mouse assessed as effect on […] level at 250 to 1000 mg/kg dosed via single oral gavage and measured on day 7 post treatment; assay type: organism-based; conditions: in vivo; how it was run: as §1
[21] = Half life in beagle dog at 15 mg/kg, po measured after 0.08 to 72 hrs post dose by LC-MS/MS analysis; assay type: ADME, organism-based, Canis lupus familiaris; conditions: in vivo; how it was run: as §2
[22] = Bioavailability in Sprague-Dawley rat at 5 mg/kg, iv measured after 0.08 to 72 hrs post dose by LC-MS/MS analysis; assay type: ADME, organism-based; conditions: in vivo; how it was run: as §2
Hepatitis C virus [23] = test: Induction of HCV GS4.3 viral particles inactivation infected in human Huh7.5 cells assessed as reduction in viral protein levels at 1 uM pre-incubated with virus for 2 hrs before viral infection and measured after 72 hrs by Western blot assay; assay type: functional, organism-based; conditions: Hepacivirus hominis
How it was run: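 Huh7.5 cells inoculated with HCV stock pre-treated 2 h with 1.0 μM compound, then diluted 20-fold (final 0.05 μM). Control stocks were treated with 0.05 μM or 1.0 μM. Intracellular proteins were extracted and analysed by western blot at 72 h, with HCV Core/actin ratio normalized to control.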

[24] = Half life in Sprague-Dawley rat at 15 mg/kg, po measured after 0.08 to 72 hrs post dose by LC-MS/MS analysis; assay type: ADME, organism-based; conditions: in vivo; how it was run: as §2
[25] = AUC (0 to 72 hrs) in beagle dog at 15 mg/kg, po measured after 0.08 to 72 hrs post dose by LC-MS/MS analysis; assay type: ADME, organism-based, Canis lupus familiaris; set-up: time < 72 hr, dose 15 mg/kg, route oral; conditions: in vivo; how it was run: as §2
[26] = AUC (0 to 72 hrs) in Sprague-Dawley rat at 5 mg/kg, iv measured after 0.08 to 72 hrs post dose by LC-MS/MS analysis; assay type: ADME, organism-based; set-up: time < 72 hr, dose 5 mg/kg, route intravenous; conditions: in vivo; how it was run: as §2
[27] = AUC (0 to 72 hrs) in Sprague-Dawley rat at 15 mg/kg, po measured after 0.08 to 72 hrs post dose by LC-MS/MS analysis; assay type: ADME, organism-based; set-up: dose 15 mg/kg, time < 72 hr, route oral; conditions: in vivo; how it was run: as §2

Question: What does the source list for `CN(C)CCN(C)c1ccc(C#N)c(CN2CCN(c3ccc(Cl)cc3)CC2)c1`?
Answer: Activity [1]: Non-Toxic; Activity [2]: Non-Toxic; Vz [3]: 34834.07 mL/kg; selectivity ratio [4]: 3; Activity (Hepatitis C virus [5]): Dose-dependent effect; Vd [6]: 20.1 L/kg; Activity (Hepatitis C virus [7]): inactive; CC50 [8]: 4.28 µM; half-life [9]: 437 min; concentration at 24 h [10]: 77 ng/mL; Tmax [11]: 3 h; EC50 (Hepatitis C virus [12]): 30 nM; Cmax [13]: 94.5 ng/mL; CL/F [14]: 37.4 mL/min/kg; Activity (Hepatitis C virus [15]; Hepacivirus hominis): Dose-dependent effect; EC50 (Hepatitis C virus [15]; J6/JFH/JC1, Huh7.5, 72 h): 22 nM; Ratio (Hepatitis C virus [16]): 1.05; EC50 (Hepatitis C virus [17]): 3 nM; CL/F [18]: 200 mL/min/kg; concentration at 72 h [19]: 0.69 ng/mL; Activity [20]: Non-Toxic; half-life [21]: 763 min; bioavailability [22]: 59%; Activity (Hepatitis C virus [23]): inactive; half-life [24]: 770 min; AUC(0-t) at 72 h [25]: 1280 ng·h/mL; AUC(0-t) at 72 h [26]: 5420 ng·h/mL; AUC(0-t) at 72 h [27]: 9590 ng·h/mL
